# ChEMBL document CHEMBL1143180, “Imidazolyl benzimidazoles and imidazo[4,5-b]pyridines as potent p38alpha MAP kinase inhibitors with excellent in vivo antiinflammatory properties” (Bioorg Med Chem Lett, 2008)
# Tests used:
# [1] = biological target: Mitogen-activated protein kinase 14 (Homo sapiens, UniProt Q16539); assay: Inhibition of human recombinant p38alpha
# Macrophage = assay: Inhibition of LPS-stimulated TNFalpha production in mouse peritoneal macrophages; assay type: functional, cell-based
# Procedure, shortened: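 Murine peritoneal macrophages stimulated with LPS while exposed to test compound; TNFα release measured as functional read-out. Cell assay minimum significant ratio 2.8.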
# [2] = biological target: Mitogen-activated protein kinase 14 (Mus musculus, UniProt P47811); assay: Inhibition of mouse p38alpha in anisomycin-stimulated RAW 264.7 cells by ELISA; assay type: cell-based
# Chain of Mitogen-activated protein kinase 14 (Mus musculus, UniProt P47811) (P47811 whole entry): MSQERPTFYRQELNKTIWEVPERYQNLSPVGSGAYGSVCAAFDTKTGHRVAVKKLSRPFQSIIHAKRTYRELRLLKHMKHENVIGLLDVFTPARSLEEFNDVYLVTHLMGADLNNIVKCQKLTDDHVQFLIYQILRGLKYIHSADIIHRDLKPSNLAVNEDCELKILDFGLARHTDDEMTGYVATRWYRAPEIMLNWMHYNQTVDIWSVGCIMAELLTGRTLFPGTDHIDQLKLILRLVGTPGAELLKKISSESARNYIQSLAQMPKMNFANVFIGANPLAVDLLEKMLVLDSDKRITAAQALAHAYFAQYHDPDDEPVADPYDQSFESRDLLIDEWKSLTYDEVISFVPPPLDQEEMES
# Procedure, shortened: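 Cell-based ELISA: RAW 264.7 cells pretreated with compound, then stimulated with anisomycin; p38α activity detected by antibody to phospho-MAPKAPK-2 (Thr334), a residue phosphorylated specifically by p38α. Minimum significant ratio 2.8.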
# Mus musculus = assay: Inhibition of LPS-stimulated TNFalpha production in po dosed BALB/c mouse; assay type: functional
# [3] = AUC (0 to infinity) in rat at 10 mg/kg, po; assay type: ADME, organism-based; set-up: time infinity, dose 10 mg/kg, route oral; conditions: plasma
# Procedure, shortened: (§1)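 Rats dosed orally at 10 mg/kg; plasma exposure reported as AUC0-inf and terminal half-life.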
# [4] = Half life in rat at 10 mg/kg, po; assay type: ADME, organism-based; set-up: dose 10 mg/kg, route oral; conditions: in vivo; procedure, shortened: as §1
# Rattus norvegicus [5] = assay: Antiinflammatory activity against collagen-induced arthritis rat model assessed as effect on histopathology scores administered orally twice daily for 14 days; assay type: functional
# Procedure, shortened: (§2)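 Rat collagen-induced arthritis, 14-day chronic model; activity scored by paw swelling and by histopathology (bone erosion, cartilage destruction); TMED50 derived from dose response.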
# Rattus norvegicus [6] = assay: Antiinflammatory activity against collagen-induced arthritis rat model assessed as inhibition of paw swelling administered orally twice daily for 14 days; assay type: functional; procedure, shortened: as §2
# Chain of Mitogen-activated protein kinase 14 (Homo sapiens, UniProt Q16539) (Q16539 whole entry): as the sequence (P47811 whole entry) above, with H48L, A263T counted along it
structure (smiles),measurement,setting,value
CC(C)Cn1cnc2ccc(-c3[nH]c(-c4c(F)cccc4F)nc3-c3ccccc3)cc21,IC50,[1],16.2 nM
same,IC50,Macrophage,51.9 nM
Fc1cccc(F)c1-c1nc(-c2ccccc2)c(-c2ccc3nc[nH]c3c2)[nH]1,IC50,[1],88.4 nM
same,IC50,[2],766 nM
same,IC50,Macrophage,419 nM
CC(C)S(=O)(=O)n1c(N)nc2ccc(-c3nc(-c4ccccc4C(F)(F)F)[nH]c3-c3ccccc3)cc21,IC50,[1],26.1 nM
same,IC50,[2],284 nM
same,IC50,Macrophage,33.1 nM
Cc1nc2ccc(-c3[nH]c(-c4c(F)cccc4F)nc3-c3ccccc3)cc2n1CC(C)C,IC50,[1],11.2 nM
same,IC50,Macrophage,338 nM
Cc1nc(-c2ccc(F)cc2)c(-c2ccc3nc(N)n(S(=O)(=O)C(C)C)c3c2)[nH]1,IC50,[1],7.1 nM
same,IC50,[2],225 nM
same,IC50,Macrophage,104 nM
CC(C)S(=O)(=O)n1c(N)nc2ccc(-c3[nH]c(-c4c(F)cccc4Cl)nc3-c3ccccc3)cc21,IC50,[1],14.5 nM
same,IC50,[2],74.5 nM
same,IC50,Macrophage,11.2 nM
CC(C)Cn1cnc2ccc(-c3[nH]c(-c4c(Cl)cccc4Cl)nc3-c3ccccc3)nc21.CS(=O)(=O)O,IC50,[1],3.7 nM
same,IC50,[2],64.7 nM
same,TMED50,Mus musculus,<2.5 mg/kg
same,IC50,Macrophage,1.7 nM
same,AUC(0-inf),[3],29.9 µM·h
same,half-life,[4],4 h
same,TMED50,Rattus norvegicus [5],>30 mg/kg
same,TMED50,Rattus norvegicus [6],15 mg/kg
CC(C)S(=O)(=O)n1c(N)nc2ccc(-c3nc(-c4c(Cl)cccc4Cl)[nH]c3-c3ccccc3)cc21,IC50,[2],38.9 nM
same,IC50,Macrophage,2.6 nM
CC(C)S(=O)(=O)n1c(N)nc2ccc(-c3[nH]cnc3-c3ccccc3)cc21,IC50,[2],195 nM
same,IC50,Macrophage,31.8 nM
CC(C)S(=O)(=O)n1c(N)nc2ccc(-c3[nH]c(-c4c(F)cccc4F)nc3-c3ccccc3)nc21,IC50,[1],3.5 nM
same,IC50,[2],298 nM
same,IC50,Macrophage,3.7 nM
CC(C)(C)Cn1c(N)nc2ccc(-c3[nH]c(-c4c(F)cccc4F)nc3-c3ccccc3)nc21,IC50,[1],6.4 nM
same,IC50,Macrophage,< 9 nM
CC(C)S(=O)(=O)n1c(N(C)Cc2ccccc2)nc2ccc(-c3[nH]c(-c4c(F)cccc4F)nc3-c3ccccc3)cc21,IC50,[1],2490 nM
same,IC50,Macrophage,234 nM
Cc1nc(-c2ccccc2)c(-c2ccc3nc(N)n(S(=O)(=O)C(C)C)c3c2)[nH]1,IC50,[1],20.4 nM
same,IC50,Macrophage,186 nM
CC(C)S(=O)(=O)n1c(N)nc2ccc(-c3[nH]c(-c4ccncc4)nc3-c3ccccc3)cc21,IC50,[1],6.1 nM
same,IC50,[2],62.3 nM
same,IC50,Macrophage,14.1 nM
CC(C)Cn1cnc2ccc(-c3[nH]c(-c4c(F)cccc4F)nc3-c3ccccc3)nc21,IC50,[1],4.5 nM
same,IC50,[2],69.7 nM
same,IC50,Macrophage,26.7 nM
CC(C)S(=O)(=O)n1c(N)nc2ccc(-c3[nH]c(-c4ccc(Cl)cc4)nc3-c3ccccc3)cc21,IC50,[1],34.7 nM
same,IC50,[2],376 nM
same,IC50,Macrophage,71 nM
CC(C)S(=O)(=O)n1c(N)nc2ccc(-c3[nH]c(-c4c(Cl)cccc4C(F)(F)F)nc3-c3ccccc3)cc21,IC50,[1],8.5 nM
same,IC50,[2],398 nM
same,IC50,Macrophage,1.9 nM
CC(C)S(=O)(=O)n1c(N)nc2ccc(-c3nc(-c4c(Cl)cccc4Cl)[nH]c3-c3ccc(F)cc3)cc21,IC50,[1],6.7 nM
same,IC50,[2],27.5 nM
same,IC50,Macrophage,5.3 nM
CC(C)S(=O)(=O)n1c(N)nc2ccc(-c3[nH]c(C(C)(C)C)nc3-c3ccc(F)cc3F)cc21,IC50,[2],26.2 nM
same,TMED50,Mus musculus,2.2 mg/kg
same,IC50,Macrophage,6.2 nM
same,AUC(0-inf),[3],14.6 µM·h
same,half-life,[4],8 h
same,TMED50,Rattus norvegicus [5],8.1 mg/kg
same,TMED50,Rattus norvegicus [6],1.5 mg/kg
CC(C)Cn1c(N)nc2ccc(-c3[nH]c(-c4c(F)cccc4F)nc3-c3ccccc3)cc21,IC50,[1],9.9 nM
same,IC50,[2],78.3 nM
same,IC50,Macrophage,47.5 nM
CCNc1nc2ccc(-c3[nH]c(-c4c(F)cccc4F)nc3-c3ccccc3)cc2n1S(=O)(=O)C(C)C,IC50,[1],156 nM
same,IC50,Macrophage,527 nM
CC(C)(C)Cn1cnc2ccc(-c3[nH]c(C(C)(C)C)nc3-c3ccc(F)cc3F)nc21,IC50,[2],20.7 nM
same,IC50,Macrophage,24.1 nM
Nc1nc2ccc(-c3[nH]c(-c4c(F)cccc4F)nc3-c3ccccc3)cc2n1-c1ccccc1,IC50,[1],158 nM
Cc1nc(-c2ccc(F)cc2F)c(-c2ccc3nc(N)n(S(=O)(=O)C(C)C)c3c2)[nH]1,IC50,[1],8.8 nM
same,IC50,[2],59.7 nM
same,IC50,Macrophage,46.5 nM
Nc1nc2ccc(-c3[nH]c(-c4c(F)cccc4F)nc3-c3ccccc3)cc2[nH]1,IC50,[1],131 nM
same,IC50,Macrophage,1330 nM
CCNc1nc2ccc(-c3[nH]c(-c4c(F)cccc4F)nc3-c3ccccc3)cc2[nH]1,IC50,[1],56.4 nM
same,IC50,Macrophage,493 nM
CC(C)(C)Cn1c(N)nc2ccc(-c3[nH]c(-c4c(F)cccc4F)nc3-c3ccccc3)cc21,IC50,[1],6 nM
same,IC50,[2],126 nM
same,IC50,Macrophage,3.5 nM
CC(C)S(=O)(=O)n1c(N)nc2ccc(-c3[nH]c(-c4c(F)cccc4F)nc3-c3ccccc3)cc21,IC50,[2],45.7 nM
same,TMED50,Mus musculus,5.2 mg/kg
same,IC50,Macrophage,10.3 nM
same,AUC(0-inf),[3],5.5 µM·h
same,half-life,[4],5 h
same,TMED50,Rattus norvegicus [5],>30 mg/kg
same,TMED50,Rattus norvegicus [6],>30 mg/kg
CC(C)Cn1c(N)nc2ccc(-c3[nH]c(-c4c(F)cccc4F)nc3-c3ccccc3)nc21,IC50,[1],2.5 nM
same,IC50,[2],35 nM
same,IC50,Macrophage,1.3 nM
